{
  "source": "paper PMC3985758",
  "about": "(ACS Chemical Biology, 2014)",
  "key": {"[1]": {"tested_on": "T47D ductal carcinoma cell line", "experiment": "Concentration-response proliferation assay, colloidal vs monomeric formulation", "format": "cell-based", "summary_of_the_method": "(§1)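 Cells seeded at 10,000 cells/cm2 and left to adhere overnight, then dosed in RPMI 1640 with 10% charcoal-stripped FBS. Colloidal formulation: DMSO stock diluted 1000-fold into medium (0.1% DMSO). Monomeric formulation: stock diluted 10-fold in DMSO, then into medium giving 1% DMSO and 0.025% v/v polysorbate 80. Vehicle controls made the same way. Medium refreshed every 12 h over 72 h; cells washed; proliferation by MTS or DAPI nuclei counts, relative to untreated.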"}, "[2]": {"conditions": "known aggregators; not among compounds measured by DLS here; cited from earlier work"}, "BT474": {"tested_on": "BT474", "experiment": "Concentration-response proliferation assay, colloidal vs monomeric formulation", "format": "cell-based", "summary_of_the_method": "as §1"}, "MCF7": {"tested_on": "MCF7", "experiment": "Concentration-response proliferation assay, colloidal vs monomeric formulation", "format": "cell-based", "summary_of_the_method": "as §1"}, "MCF7 cells": {"tested_on": "MCF7 cells", "conditions": "cited from earlier work"}, "MDA-MB-231 cells": {"tested_on": "MDA-MB-231 cells", "experiment": "Concentration-response proliferation assay", "format": "cell-based", "summary_of_the_method": "as §1"}},
  "data": [
    {"compound": "C[C@@H](Oc1cc(-c2cnn(C3CCNCC3)c2)cnc1N)c1c(Cl)ccc(F)c1Cl", "note": "[Crizotinib, crizotinib]", "values": [
      {"measurement": "concentration at which antiproliferative activity is lost", "setting": "[1]", "result": 10, "unit": "µM"},
      {"measurement": "CAC (critical aggregation concentration)", "setting": "[2]", "result": 19.3, "unit": "µM"}
    ]},
    {"compound": "C[C@]12CC[C@@H]3c4ccc(O)cc4C[C@@H](CCCCCCCCC[S+]([O-])CCCC(F)(F)C(F)(F)F)[C@H]3[C@@H]1CC[C@@H]2O", "note": "(stereo partly drawn) [Fulvestrant]", "values": [
      {"measurement": "concentration at which loss of activity is observed", "setting": "BT474", "result": "≥ 1", "unit": "µM"},
      {"measurement": "concentration at which loss of activity is observed", "setting": "MCF7", "result": "≥ 1", "unit": "µM"}
    ]},
    {"compound": "O=c1c(-c2ccc(O)cc2)coc2cc(O)cc(O)c12", "note": "[Genistein]", "values": [
      {"measurement": "concentration of maximum activity of bell-shaped curve", "setting": "MCF7 cells", "result": 50, "unit": "µM"}
    ]},
    {"compound": "CNC(=O)c1cc(Oc2ccc(NC(=O)Nc3ccc(Cl)c(C(F)(F)F)c3)cc2)ccn1", "note": "[Sorafenib, sorafenib]", "values": [
      {"measurement": "inhibition of cell proliferation", "setting": "MDA-MB-231 cells; 10 μM, colloidal formulation (0.1% DMSO, no UP 80), 72 h", "result": "almost entirely eliminated"},
      {"measurement": "inhibition at 10 µM", "setting": "MDA-MB-231 cells; Homo sapiens, MDA-MB-231, 72 h, read-out: inhibition of proliferation", "result": "~90", "unit": "%"},
      {"measurement": "concentration at which loss of activity is observed", "setting": "MDA-MB-231 cells; colloidal formulation, MDA-MB-231", "result": "≥ 10", "unit": "µM"},
      {"measurement": "CAC (critical aggregation concentration)", "setting": "[2]", "result": 3.5, "unit": "µM"}
    ]}
  ]
}
